What was measured:
[1] = target: Collagenase 3 (Bos taurus, UniProt O77656); test: Inhibitory concentration against MMP-13 of bovine articular cartilage explants
[2] = target: 72 kDa type IV collagenase (Homo sapiens, UniProt P08253); test: Inhibitory concentration against MMP-2
In short: (§1)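 Continuous fluorescence assay of commercially sourced enzyme cleaving a synthetic peptide whose fluorophore (7-methoxycoumarin or 2-aminobenzoyl) is quenched by 2,4-dinitrophenyl. Signal is read at the fluorophore's excitation/emission wavelengths. MMP-2 was preactivated with APMA. MMP-3 used substrate Mca-PKPLAL-Dpa-AR-NH2.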

[3] = species: Bos taurus; test: Selectivity ratio for IC50 of MMP-2 to that of MMP-13
In short: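 Both IC50s come from continuous fluorescence assays using quenched peptide substrates (7-methoxycoumarin or 2-aminobenzoyl fluorophore, 2,4-dinitrophenyl quencher), read by plate fluorimeter. MMP-13 was prepared in-house. MMP-2 was commercial and activated with […]. […] The ratio is MMP-2 IC50 over MMP-13 IC50.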

[4] = target: Matrix metalloproteinase-14 (Homo sapiens, UniProt P50281); test: Inhibitory concentration against MMP-14
[5] = Inhibitory concentration against MMP-9; in short: as §1
[6] = Inhibitory concentration against MMP-7; in short: as §1
[7] = Inhibitory concentration against MMP-3; in short: as §1
[8] = Half-life in rat upon oral administration at 5 mg/kg; assay type: ADME, organism-based; set-up: dose 5 mg/kg, route oral; conditions: in vivo
In short: (§2)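 Rats were dosed intravenously at 2 mg/kg and orally at 5 mg/kg. Clearance and iv half-life come from the intravenous arm, oral half-life from the oral arm, and bioavailability from comparison of the two routes.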

[9] = Total clearance from rat upon iv administration at 2 mg/kg; assay type: ADME, organism-based; set-up: dose 2 mg/kg, route intravenous; conditions: in vivo; in short: as §2
[10] = target: T1, Interstitial collagenase (Homo sapiens, UniProt P03956); test: Inhibitory concentration against MMP-1
T1 sequence (P03956 whole entry): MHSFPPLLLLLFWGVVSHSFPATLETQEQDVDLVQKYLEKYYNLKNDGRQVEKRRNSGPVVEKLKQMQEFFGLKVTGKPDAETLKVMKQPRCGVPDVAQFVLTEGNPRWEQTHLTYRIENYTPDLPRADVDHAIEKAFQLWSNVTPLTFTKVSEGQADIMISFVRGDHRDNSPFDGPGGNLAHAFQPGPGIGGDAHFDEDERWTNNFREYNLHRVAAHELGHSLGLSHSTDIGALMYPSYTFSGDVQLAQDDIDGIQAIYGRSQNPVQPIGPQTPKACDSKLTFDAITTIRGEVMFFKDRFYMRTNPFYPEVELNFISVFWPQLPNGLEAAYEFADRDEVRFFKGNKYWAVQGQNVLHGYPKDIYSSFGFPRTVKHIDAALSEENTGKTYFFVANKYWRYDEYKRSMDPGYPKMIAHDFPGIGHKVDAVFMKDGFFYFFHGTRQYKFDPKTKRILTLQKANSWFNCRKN
In short: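 Continuous fluorescence assay with in-house prepared enzyme. The synthetic peptide substrate carries a 7-methoxycoumarin or 2-aminobenzoyl fluorophore quenched by energy transfer to 2,4-dinitrophenyl. Read in plate fluorimeter at fluorophore excitation/emission wavelengths.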

[11] = Half-life in rat upon iv administration; assay type: ADME, organism-based; conditions: in vivo; in short: as §2
[12] = Oral bioavailability in rat; assay type: ADME, organism-based; conditions: in vivo; in short: as §2

Chain of 72 kDa type IV collagenase (P08253 whole entry): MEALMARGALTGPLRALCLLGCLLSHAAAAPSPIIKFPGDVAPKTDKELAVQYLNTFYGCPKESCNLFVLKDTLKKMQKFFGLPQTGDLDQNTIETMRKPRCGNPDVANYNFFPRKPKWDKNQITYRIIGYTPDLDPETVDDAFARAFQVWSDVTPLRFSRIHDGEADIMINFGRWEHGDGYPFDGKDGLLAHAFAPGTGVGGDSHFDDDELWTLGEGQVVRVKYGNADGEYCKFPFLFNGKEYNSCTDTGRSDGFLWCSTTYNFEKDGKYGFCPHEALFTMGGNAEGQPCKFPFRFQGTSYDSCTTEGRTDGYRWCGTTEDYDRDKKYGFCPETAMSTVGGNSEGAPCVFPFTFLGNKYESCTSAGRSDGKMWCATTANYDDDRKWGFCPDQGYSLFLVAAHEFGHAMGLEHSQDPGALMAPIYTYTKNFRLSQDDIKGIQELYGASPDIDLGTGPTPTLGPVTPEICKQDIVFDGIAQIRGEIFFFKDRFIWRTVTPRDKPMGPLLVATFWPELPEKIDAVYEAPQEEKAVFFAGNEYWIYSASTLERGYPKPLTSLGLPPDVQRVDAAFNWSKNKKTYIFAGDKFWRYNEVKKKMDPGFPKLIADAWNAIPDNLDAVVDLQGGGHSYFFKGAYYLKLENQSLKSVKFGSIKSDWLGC

| SMILES | IC50 [1] [nM] | IC50 [2] [nM] | Selectivity [3] | further results |
| --- | --- | --- | --- | --- |
| O=C(NCCCCN1CCOCC1)c1cc2ccccc2o1 | 3200 |  |  |  |
| CC(Oc1cccc2oc(C(=O)Nc3ccc(-c4ccc(S(=O)(=O)N[C@H](C(=O)O)C(C)C)cc4)cc3)cc12)C(=O)O (stereo not given in full) | 14.9 | 1590 | 107 | IC50 [5]: 5600 nM; IC50 [6]: 2500 nM; IC50 [4]: 20000 nM; IC50 [7]: 843 nM |
| COc1cccc2oc(C(=O)Nc3ccc(-c4ccc(S(=O)(=O)N[C@H](C(=O)O)C(C)C)cc4)cc3)cc12 | 2.33 |  | 6.9 |  |
| CC(C)[C@H](NS(=O)(=O)c1ccc(-c2ccc(NC(=O)c3cc4cc(NS(=O)(=O)c5ccccc5)ccc4o3)cc2)cc1)C(=O)O | 3.4 |  | 5.6 |  |
| CC(C)[C@H](NS(=O)(=O)c1ccc(-c2ccc(NC(=O)c3cc4cc(NS(C)(=O)=O)ccc4o3)cc2)cc1)C(=O)O | 0.43 | 3.9 | 9.1 |  |
| CC(C)[C@H](NS(=O)(=O)c1ccc(-c2ccc(NCc3cc4ccccc4o3)cc2)cc1)C(=O)O | 4.9 | 23.3 |  | IC50 [4]: 6600 nM |
| CC(C)[C@H](NS(=O)(=O)c1ccc(-c2ccc(NC(=O)c3cc4cc([N+](=O)[O-])ccc4o3)cc2)cc1)C(=O)O | 0.7 | 2 | 2.8 |  |
| CC(C)[C@H](NS(=O)(=O)c1ccc(-c2ccc(NC(=O)c3csnn3)cc2)cc1)C(=O)O |  | 2.14 |  |  |
| CC(C)[C@H](NS(=O)(=O)c1ccc(-c2ccc(NC(=O)c3cc4c(OCc5ccccc5)cccc4o3)cc2)cc1)C(=O)O |  |  | 18 |  |
| COc1cccc2cc(C(=O)Nc3ccc(-c4ccc(S(=O)(=O)N[C@H](C(=O)O)C(C)C)cc4)cc3)oc12 | 20.2 | 12.1 | 0.6 | IC50 [4]: 10900 nM |
| Cc1cc(C)c(N(Cc2ccccc2)S(=O)(=O)c2ccc(OCCNC(=O)c3cc4ccccc4o3)cc2)c(C(=O)NO)c1 | 10000 |  |  |  |

The next lines start with results.

| IC50 [1] [nM] | IC50 [2] [nM] | Selectivity [3] | SMILES | further results |
| --- | --- | --- | --- | --- |
| 22 |  |  | O=C(O)CNS(=O)(=O)c1ccc(-c2ccc(NC(=O)c3cc4ccccc4o3)cc2)cc1 |  |
| 2.19 |  |  | CC(C)C[C@H](NS(=O)(=O)c1ccc(-c2ccc(NC(=O)c3cc4ccccc4o3)cc2)cc1)C(=O)O |  |
| 0.66 | 1.9 | 2.8 | COc1ccc2oc(C(=O)Nc3ccc(-c4ccc(S(=O)(=O)N[C@H](C(=O)O)C(C)C)cc4)cc3)cc2c1 | IC50 [4]: 1.5 nM |
| 4.5 | 27.8 |  | O=C(Nc1ccc(-c2ccc(S(=O)(=O)N[C@@H](CO)C(=O)O)cc2)cc1)c1cc2ccccc2o1 |  |
| 2.53 |  |  | NC(=O)C[C@H](NS(=O)(=O)c1ccc(-c2ccc(NC(=O)c3cc4ccccc4o3)cc2)cc1)C(=O)O |  |
| 0.6 | 3.2 | 5.3 | CC(C)[C@H](NS(=O)(=O)c1ccc(-c2ccc(NC(=O)c3cc4cc(Cl)ccc4o3)cc2)cc1)C(=O)O |  |
| 1.5 |  |  | CC(C)[C@H](NS(=O)(=O)c1ccc(-c2ccc(NC(=O)c3cc4cc(N)ccc4o3)cc2)cc1)C(=O)O |  |
|  | 5 |  | CC(C)[C@H](NS(=O)(=O)c1ccc(-c2ccc(NC(=O)c3cc4ccccc4o3)cc2)cc1)C(=O)O | half-life [8]: 3 h; clearance [9]: 2 mL/min/kg; IC50 [10]: > 16000 nM; half-life [11]: 3.7 h; bioavailability [12]: 24% |
| 0.98 | 4 | 4.1 | CC(=O)Nc1ccc2oc(C(=O)Nc3ccc(-c4ccc(S(=O)(=O)N[C@H](C(=O)O)C(C)C)cc4)cc3)cc2c1 |  |
